Experimental data reported in publication PMC9862713 (Bioorganic & Medicinal Chemistry, 2023).
Values after ≈ are worked out from the molar mass of the structure shown. “Also recorded” adds a separate entry of the source.

Key:
HEK-293 = test: MTT cell viability / cytotoxicity assay; assay type: cell-based, Human; settings: 24 and 48 h, concentrations up to 100 µM
How it was run: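 HEK-293 cells kept in DMEM with 2 mM L-glutamine, 10% heat-inactivated FBS and 1% pen/strep at 37 °C, 5% CO2. Seeded at 10,000 cells/well; compound or DMSO vehicle (0.5% final) added 24 h later, 24 or 48 h exposure. MTT 0.5 mg/ml final for 2 h at 37 °C, ethanol solubilisation, A570 (ref 650 nm). Eight serial dilutions in triplicate, sigmoidal dose–response fit; mean ± SD, three independent experiments.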

[1] = Aqueous kinetic solubility in PBS pH 7.4; assay type: physicochemical; settings: for solubility kinetic at 24 h: phosphate buffered saline (PBS), pH 7.4, Kinetic solubility Sk
SARS-CoV-2 RdRp = SARS-CoV-2 RdRp (Severe acute respiratory syndrome coronavirus 2, UniProt P0DTD1); test: RdRp enzymatic assay; assay type: biochemical
[2] = PBS pH 7.4, 25 °C, 24 h, target 250 µM, 2.5 % DMSO

SMILES | Cytotoxicity on HEK-293 (HEK-293) | solubility kinetic at 24 h [1, 2] [µM] | further results
O=c1c(OCCCO)c(-c2ccc(O)c(O)c2)oc2cc(O)cc(O)c12 [Compound 6] | did not appear to be cytotoxic; also recorded: no cytotoxicity | – | Kinetic solubility Sk [1, 2]: 231 µM
O=C(Oc1ccc(O)c(O)c1)c1cc(=O)c2c(O)cccc2o1 [Compound 14] | – | 1 (≈ 0.314 µg/mL) | Increase of activity (IC50 ratio) (SARS-CoV-2 RdRp; compared to 12 and 13): about 4 fold
O=C(OCCc1ccc(O)c(O)c1)c1cc(=O)c2c(O)cccc2o1 [Compound 15] | – | – | Drop of potency (IC50 ratio) (SARS-CoV-2 RdRp; compared to the rigid ester 14): 22 fold
O=c1cc(Cc2ccc(O)c(O)c2)oc2cccc(O)c12 [Compound 7] | – | – | Improvement of kinetic solubility ([1]; compared to the hits (luteolin, quercetin)): 3 to 4 fold
CCCCOc1c(-c2ccc(O)c(O)c2)oc2cc(O)cc(O)c2c1=O [Compound 4] | no cytotoxicity effects; also recorded: did not appear to be cytotoxic | – | –
CC(c1ccc(O)c(O)c1)c1cc(=O)c2c(O)cccc2o1 (stereo not drawn) [Compound 8] | no cytotoxicity effects; also recorded: did not appear to be cytotoxic | – | –
O=C(NCCNC(=S)Nc1ccc(O)c(O)c1)c1cc(=O)c2c(O)cccc2o1 [Compound 17] | – | 1 (≈ 0.415 µg/mL) | –
O=c1cc(/C=C/c2ccc(O)c(O)c2)oc2cccc(O)c12 [Compound 12] | – | 1 (≈ 0.296 µg/mL) | –
O=c1cc(C(CCCC(F)(F)F)c2ccc(O)c(O)c2)oc2cccc(O)c12 (stereo not drawn) [Compound 10] | – | – | IC50 against SARS-CoV-2 RdRp (SARS-CoV-2 RdRp; enzymatic assay, 37 °C, 60 min, duplicate): no inhibition
O=c1c(OCCO)c(-c2ccc(O)c(O)c2)oc2cc(O)cc(O)c12 [Compound 5] | no cytotoxicity effects; also recorded: did not appear to be cytotoxic | – | –
